Test [1] can be described thus: Binding affinity to Escherichia coli DNA polymerase 3 subunit beta expressed in Escherichia coli BL21 by SPR analysis. The method in brief: (§1)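 N-His-tagged E. coli β clamp (dnaN in pET15b, BL21, IPTG-induced at 28 C; Ni-NTA then MonoQ) was analysed by SPR on a chip carrying immobilized P1 peptide. For direct binding, β at 0.125–2 μM was injected at 50 μL/min, and background-subtracted data were fit to a 1:1 Langmuir model. For competition, β (0.25 μM) was premixed with peptide (1.5 nM–100 μM) and injected. IC50 came from % binding inhibition; Ki = (1 + KA[β])/IC50 and ΔG = RT ln Ki.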
(In general: Surface plasmon resonance follows binding to a sensor surface in real time, without labels.)

The nature of test [2]: Inhibition of Escherichia coli DNA polymerase 3 subunit beta-dependent elongation activity expressed in Escherichia coli BL21 after 2 hrs by competitive biochemical assay. The gist of the method:
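Assay run in 40 mM HEPES pH 7.5 with 80 mM K-glutamate, BSA, 16% glycerol, NP40 and 8 mM DTT. Primed 30/90-mer duplex (1 nM) was loaded at 37 C with SSB (90 nM), ATP (200 μM) and MgCl2 (7.5 mM), then γ complex (1 nM) and β dimer (5 nM). Mixtures took peptide or DMSO for 5 min at RT plus 2 h at 4 C.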

The nature of test [3]: Binding affinity to Escherichia coli DNA polymerase 3 subunit beta expressed in Escherichia coli BL21 by ITC assay. The gist of the method:
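ITC at 25 C: peptide (400 μM) was injected in 2 μL steps into His-tagged β clamp (20 or 30 μM) in 10 mM Hepes pH 7.4, 0.15 M NaCl, 3 mM EDTA, 0.005% P20. Heats were corrected using peptide-into-buffer controls.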
(ITC needs no label: the signal is the heat of the interaction.)

Test [4] is described as follows: Binding affinity to Escherichia coli DNA polymerase 3 subunit beta expressed in Escherichia coli BL21 assessed as dissociation constant by SPR analysis. The method in brief: as §1
Test [5] can be described thus: Inhibition of Escherichia coli DNA polymerase 3.
The subject of test [6] is Escherichia coli. In words: Ratio of ull length DNA polymerase 4 IC50 to compound IC50 for Escherichia coli DNA polymerase 3 subunit beta by SPR analysis.
Test [7] has as its system Escherichia coli. In words: Ratio of ull length DNA polymerase 4 Kd to compound Kd for Escherichia coli DNA polymerase 3 subunit beta by ITC assay.

Where a SMILES comes first, the peptide text is derived from it. [ ]: non-standard residue; d: D form. Phe(3,4-Cl2) = N[C@@H](Cc1ccc(Cl)c(Cl)c1)C(=O)O; Phe(4-Br) = N[C@@H](Cc1ccc(Br)cc1)C(=O)O; Phe(4-Cl) = N[C@@H](Cc1ccc(Cl)cc1)C(=O)O; Phe(4-Me) = Cc1ccc(C[C@H](N)C(=O)O)cc1; hCha = N[C@@H](CCC1CCCCC1)C(=O)O; tBuAla = CC(C)(C)C[C@H](N)C(=O)O; Cha = N[C@@H](CC1CCCCC1)C(=O)O

Turning to `CC(=O)N[C@@H](CCC(N)=O)C(=O)N[C@@H](CC1CCCCC1)C(=O)N[C@@H](CC(=O)O)C(=O)N[C@@H](CC(C)C)C(=O)N[C@@H](Cc1ccccc1)C(=O)O` (Ac-Q[Cha]DLF-OH), in test [1], the half-maximal inhibitory concentration (IC50) turned out to be 170 nM and the “Ka (inhibitor association constant, 1/M; higher = tighter)” value worked out at 8.01 ×10⁶ /M. This molecule also showed a 50% inhibitory concentration (IC50) in test [2] of 2800 nM. In test [3], this molecule yielded a Kd of 222 nM.

On to `CC(=O)N[C@@H](CCC(N)=O)C(=O)N[C@@H](CCC1CCCCC1)C(=O)N[C@@H](CC(=O)O)C(=O)N[C@@H](CC(C)C)C(=O)N[C@@H](Cc1ccccc1)C(=O)O` (Ac-Q[hCha]DLF-OH), for which, in test [1], the IC50 stood at 82800 nM and the Ka (inhibitor association constant, 1/M; higher = tighter) is 0.0164 ×10⁶ /M.

On to `CC(=O)N[C@@H](CCC(N)=O)C(=O)N[C@@H](CC(C)C)C(=O)N[C@@H](CC(=O)O)C(=O)N[C@@H](CC(C)C)C(=O)N[C@@H](Cc1ccccc1)C(=O)O`, for which, in test [1], the IC50 amounted to 1120 nM and the “Ka (inhibitor association constant, 1/M; higher = tighter)” value turned out to be 1.2 ×10⁶ /M. For the same molecule, in test [2], the IC50 stood at 4500 nM. In addition, binding in test [3] was put at a Kd of 613 nM.

Take H-RQLVLF-OH: in test [1], the half-inhibitory concentration (IC50) came out at 8620 nM and the “Ka (inhibitor association constant, 1/M; higher = tighter)” value amounted to 0.15 ×10⁶ /M. Moreover, the IC50 in test [2] was determined as 7000 nM. In test [3], this molecule returned a Kd of 2320 nM.

Consider `CC(=O)N[C@@H](CCC(N)=O)C(=O)N[C@@H](CC1CCCCC1)C(=O)N[C@@H](CC(=O)O)C(=O)N[C@@H](CC(C)C)C(=O)N[C@@H](Cc1ccc(C)cc1)C(=O)O` (Ac-Q[Cha]DL[Phe(4-Me)]-OH), for which, in test [1], the IC50 came to 260 nM and the “Ka (inhibitor association constant, 1/M; higher = tighter)” value was 8.43 ×10⁶ /M. For the same molecule, the IC50 in test [2] stood at 2000 nM. Binding in test [3] was characterised by a dissociation constant (Kd) of 362 nM.

As to H-RQLVLGL-OH, in test [1], the IC50 came to 8850 nM and the “Ka (inhibitor association constant, 1/M; higher = tighter)” value is given as 0.15 ×10⁶ /M. For the same molecule, in test [4], the Kd was 285 nM. This molecule gave a Kd in test [3] of 1580 nM.

For `CC(=O)N[C@@H](CCC(N)=O)C(=O)N[C@@H](CC1CCCCC1)C(=O)N[C@@H](CC(=O)O)C(=O)N[C@@H](CC(C)C)C(=O)N[C@@H](Cc1ccc(Cl)cc1)C(=O)O` (Ac-Q[Cha]DL[Phe(4-Cl)]-OH), the IC50 in test [1] turned out to be 160 nM; in test [2], 300 nM. In test [1], the “Ka (inhibitor association constant, 1/M; higher = tighter)” value amounted to 13.7 ×10⁶ /M. The molecule also registered a Kd in test [3] of 89 nM.

In turn, H-RQLVFL-OH displayed a half-maximal inhibitory concentration (IC50) in test [1] of 256000 nM.

On to H-RQLVLL-OH, for which, in test [1], the IC50 was 21500 nM and the “Ka (inhibitor association constant, 1/M; higher = tighter)” value turned out to be 0.0063 ×10⁶ /M.

As for `CC(=O)N[C@@H](CCC(N)=O)C(=O)N[C@@H](CCC(C)C)C(=O)N[C@@H](CC(=O)O)C(=O)N[C@@H](CC(C)C)C(=O)N[C@@H](Cc1ccccc1)C(=O)O`, in test [1], the IC50 came to 740 nM and the “Ka (inhibitor association constant, 1/M; higher = tighter)” value stood at 1.84 ×10⁶ /M.

On to `CC(=O)N[C@@H](CCC(N)=O)C(=O)N[C@@H](CC(C)(C)C)C(=O)N[C@@H](CC(=O)O)C(=O)N[C@@H](CC(C)C)C(=O)N[C@@H](Cc1ccccc1)C(=O)O` (Ac-Q[tBuAla]DLF-OH), for which, in test [1], the IC50 amounted to 990 nM and the “Ka (inhibitor association constant, 1/M; higher = tighter)” value was determined as 1.36 ×10⁶ /M.

For the molecule `CC(=O)N[C@@H](CCC(N)=O)C(=O)N[C@@H](CC1CCCCC1)C(=O)N[C@@H](CC(=O)O)C(=O)N[C@@H](CC(C)C)C(=O)N[C@@H](Cc1ccc(Br)cc1)C(=O)O` (Ac-Q[Cha]DL[Phe(4-Br)]-OH), in test [1], the IC50 was 96 nM and the “Ka (inhibitor association constant, 1/M; higher = tighter)” value was 13.49 ×10⁶ /M. Further, in test [2], the IC50 is 250 nM. In test [3], the dissociation constant (Kd) worked out at 136 nM.

On to `CC(C)C[C@H](NC(=O)[C@H](CC(=O)O)NC(=O)[C@H](CC(C)C)NC(=O)[C@@H](N)CCC(N)=O)C(=O)N[C@@H](Cc1ccccc1)C(=O)O`, for which, in test [1], the IC50 came out at 12400 nM and the “Ka (inhibitor association constant, 1/M; higher = tighter)” value turned out to be 0.11 ×10⁶ /M.

Regarding `CCOc1cc(/C=C2\SC(=S)N(CC(=O)O)C2=O)c(Br)c(Br)c1O`, the Ki in test [5] was 10000 nM.

For the molecule `CC(=O)N[C@@H](CCC(N)=O)C(=O)N[C@@H](CC1CCCCC1)C(=O)N[C@@H](CC(=O)O)C(=O)N[C@@H](CC(C)C)C(=O)N[C@@H](Cc1ccc(Cl)c(Cl)c1)C(=O)O` (Ac-Q[Cha]DL[Phe(3,4-Cl2)]-OH), the Ratio IC50 in the test with Escherichia coli [6] stood at 4. Moreover, the IC50 in test [2] turned out to be 125 nM. For the same molecule, the Ratio with Escherichia coli [7] came out at 4. This molecule had an equilibrium dissociation constant (Kd) in test [3] of 55 nM.

Broadly, the IC50 is the concentration at which inhibition is half-maximal. What is called Kd is the equilibrium constant for the complex coming apart. One may read the Ki as a dissociation constant, usually derived from enzyme kinetics or from competition with a known ligand.

Source of the values: ChEMBL document CHEMBL1800039, “Structure-based design of short peptide ligands binding onto the E. coli processivity ring” (J Med Chem, 2011).
